ChEMBL document CHEMBL1127349, “6,7,8,9-Tetrahydro-N,N-di-n-propyl-3H-benzindol-8-amines. Derivatives as potent and orally active serotonin 5-HT1A receptor agonists” (J Med Chem, 1994)
Activity calls are given as the source filed them. The rule behind the calls is not given here.

How the values were obtained:
[1] = Bioavailability in rat (dose 10 uM/kg); format: ADME, organism-based; details: in vivo
Outline: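 Male Sprague-Dawley rats; oral group starved 18 h, compared with iv dosing. Blood sampled up to 12 h, levels by GC/MS. Absolute oral availability F (po/iv) from ratio of AUCs of blood concentration–time curves, po n = 5, iv n = 3.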

[2] = Area under the curve after intravenous administration at a dose of 4 umol/kg; format: ADME; details: in vivo
Outline: (§1)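 Male Sprague-Dawley rats, iv dosing. Blood sampled at intervals up to 12 h, plasma drug levels by GC/MS with internal standard and a 2–1000 pmol/mL standard curve in blank blood. AUC from total area of concentration–time curve; iv n = 3 (table values SEM, n = 4–6).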

D(2) dopamine receptor = D(2) dopamine receptor (Rattus norvegicus, UniProt P61169); assay: Displacement of the radioligand [3H]spiperone from D2 receptor
Sequence of D(2) dopamine receptor (P61169 whole entry): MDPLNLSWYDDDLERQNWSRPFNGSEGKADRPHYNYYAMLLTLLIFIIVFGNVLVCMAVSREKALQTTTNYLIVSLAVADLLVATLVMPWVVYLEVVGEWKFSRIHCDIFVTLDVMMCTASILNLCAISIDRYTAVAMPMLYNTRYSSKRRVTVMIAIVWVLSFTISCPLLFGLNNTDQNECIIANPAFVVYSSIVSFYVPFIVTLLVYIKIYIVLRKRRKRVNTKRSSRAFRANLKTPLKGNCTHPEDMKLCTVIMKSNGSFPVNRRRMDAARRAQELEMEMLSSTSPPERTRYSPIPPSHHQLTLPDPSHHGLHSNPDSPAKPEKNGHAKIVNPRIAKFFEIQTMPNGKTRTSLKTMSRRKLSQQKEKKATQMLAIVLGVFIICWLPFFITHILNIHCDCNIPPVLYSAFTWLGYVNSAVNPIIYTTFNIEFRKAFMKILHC
Outline: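 Rat striatal membranes in 50 mM potassium phosphate buffer, incubated with 0.5 nM [3H]spiperone (3 mg tissue) 10 min at 37 °C. Nonspecific binding defined with 10 μM 6,7-ADTN. IC50 converted to Ki by Cheng–Prusoff; 3–7 experiments, each concentration in triplicate.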

[3] = Half life in plasma after administration of 4 umol/kg dose intravenously; format: ADME, organism-based; details: iv; outline: as §1
[4] = Time taken to reach maximum concentration after administration of 10 umol/kg dose perorally; format: ADME, organism-based; details: in vivo, po
Outline: (§2)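 Male Sprague-Dawley rats, starved 18 h for the oral arm, dosed iv or po. Blood sampled at intervals up to 12 h. Compound measured by GC/mass spectrometry against an internal standard, with a standard curve over 2–1000 pmol/mL in blank blood. tmax read from concentration–time curves, n = 4–6.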

Rattus norvegicus [5] = assay: The concentration yielding a half maximal decrease of the DOPA was determined in rat brain hemispheres; Inactive at 12.5 umol/kg; format: functional, organism-based
Outline: (§3)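 Reserpine-pretreated (5 mg/kg sc, 18 h) male Sprague-Dawley rats, 200–300 g; compounds in saline given sc. DOPA and 5-HTP in limbic system, striatum and hemispheres measured by HPLC with electrochemical detection. Dose–response curves of 4–6 doses (n = 4) per area, fitted to variable-slope sigmoid on log data to give ED50.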

Rattus norvegicus [6] = organism: Rattus norvegicus; assay: Log concentration to inhibit DOPA accumulation was determined in rat limbic system; format: functional; outline: as §3
Rattus norvegicus [7] = organism: Rattus norvegicus; assay: Log concentration to inhibit 5-HTP accumulation was determined in rat brain striatum; format: functional; outline: as §3
Rattus norvegicus [8] = organism: Rattus norvegicus; assay: The concentration yielding a half maximal decrease of the DOPA was determined in rat brain striatum; format: functional; outline: as §3
[9] = Time taken to reach maximum concentration after administration of 4 umol/kg dose intravenously; format: ADME, organism-based; details: in vivo, iv; outline: as §2
Rattus norvegicus [10] = organism: Rattus norvegicus; assay: Log concentration to inhibit 5-HTP accumulation was determined in rat limbic system; format: functional; outline: as §3
Rattus norvegicus [11] = assay: Motor activity was measured by motility testing on injecting the compound subcutaneously into rats at the dose of 12.5 umol/kg; format: functional
Outline: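 Rats given reserpine 5 mg/kg sc 18 h beforehand, then test compound sc in neck (n = 4). Placed singly in photocell motility meters straight after dosing; counts recorded for 30 min, gross behaviour observed throughout. Value as counts/30 min with SEM.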

Rattus norvegicus [12] = organism: Rattus norvegicus; assay: The concentration yielding a half maximal decrease of the 5-HTP was determined in rat brain striatum.; format: functional
Rattus norvegicus [13] = organism: Rattus norvegicus; assay: Log concentration to inhibit DOPA accumulation was determined in rat brain striatum; format: functional; outline: as §3
Rattus norvegicus [14] = assay: Ratio of the 5HTP-accumulation decrease in limbic regions after sc to that of po administration at 10 umol/kg; format: functional, Limbic system
Rattus norvegicus [15] = organism: Rattus norvegicus; assay: The concentration yielding a half maximal decrease of the 5-HTP was determined in rat brain hemispheres.; format: functional
[16] = Maximum concentration in plasma after administration of 4 umol/kg dose intravenously; format: ADME, organism-based; set-up: dose 4 umol/kg, route intravenous; details: iv; outline: as §1
Rattus norvegicus [17] = organism: Rattus norvegicus; assay: The concentration yielding a half maximal decrease of the DOPA was determined in rat limbic system; format: functional
Rattus norvegicus [18] = organism: Rattus norvegicus; assay: Log concentration to inhibit 5-HTP accumulation was determined in rat brain hemispheres; format: functional; outline: as §3
[19] = Maximum concentration in plasma after administration of 10 umol/kg dose perorally; format: ADME, organism-based; set-up: dose 10 umol/kg, route oral; details: po
Outline: (§4)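 Male Sprague-Dawley rats starved 18 h, dosed orally. Blood samples over up to 12 h, drug quantified by GC/MS against internal standard (2–1000 pmol/mL standard curve). Cmax read from concentration–time curve; SEM, n = 4–6.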

Rattus norvegicus [20] = organism: Rattus norvegicus; assay: The concentration yielding a half maximal decrease of the 5-HTP was determined in rat limbic system.; format: functional
Rattus norvegicus [21] = assay: Ratio of the 5HTP-accumulation decrease in limbic regions after sc and po administration at 10 umol/kg; format: functional, Limbic system
Outline: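 Ratio of ED50 for decrease of limbic 5-HTP accumulation after oral versus sc dosing in reserpine-pretreated rats; 5-HTP measured by HPLC with electrochemical detection.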

Rattus norvegicus [22] = organism: Rattus norvegicus; assay: The concentration yielding a half maximal decrease of the 5-HTP was determined in rat brain hemispheres; format: functional; outline: as §3
Rattus norvegicus [23] = organism: Rattus norvegicus; assay: The concentration yielding a half maximal decrease of the 5-HTP was determined in rat limbic system; format: functional; outline: as §3
Rattus norvegicus [24] = assay: The concentration yielding a half maximal decrease of the DOPA was determined in rat brain hemispheres; inactive at 12.5 umol/kg; format: functional, organism-based; outline: as §3
[25] = Maximum concentration in plasma after administration of 2 umol/kg dose intravenously; format: ADME, organism-based; set-up: dose 2 umol/kg, route intravenous; details: iv
[26] = Area under the curve after intravenous administration at a dose of 2 umol/kg; format: ADME; details: in vivo
[27] = Half life in plasma after administration of 2 umol/kg dose intravenously; format: ADME, organism-based; details: iv
[28] = Time taken to reach maximum concentration after administration of 2 umol/kg dose intravenously; format: ADME, organism-based; details: in vivo, iv
Rattus norvegicus [29] = organism: Rattus norvegicus; assay: The concentration yielding a half maximal decrease of the 5-HTP was determined in rat brain striatum; format: functional; outline: as §3
Rattus norvegicus [30] = assay: The concentration yielding a half maximal decrease of the DOPA was determined in rat brain striatum; inactive at 12.5 umol/kg; format: functional, organism-based
[31] = Time taken to reach maximum concentration after administration of 40 umol/kg dose perorally; format: ADME, organism-based; details: in vivo, po; outline: as §2
Rattus norvegicus [32] = organism: Rattus norvegicus; assay: The concentration yielding a half maximal decrease of the DOPA was determined in rat limbic system.; format: functional
[33] = Half life in plasma after administration of 5 umol/kg dose intravenously; format: ADME, organism-based; details: iv; outline: as §1
[34] = Bioavailability in rats after 2 mg/kg (i.v.) and 10 mg/kg (p.o.) administration; format: ADME, organism-based; details: rat, in vivo, po
[35] = Maximum concentration in plasma after administration of 40 umol/kg dose perorally; format: ADME, organism-based; set-up: dose 40 umol/kg, route oral; details: po; outline: as §4
[36] = Time taken to reach maximum concentration after administration of 5 umol/kg dose intravenously; format: ADME, organism-based; details: in vivo, iv; outline: as §2
[37] = target: T1, 5-hydroxytryptamine receptor 1A (Rattus norvegicus, UniProt P19327); assay: Displacement of the radioligand [3H]8-OH-DPAT from 5-hydroxytryptamine 1A receptor
T1 sequence (P19327 whole entry): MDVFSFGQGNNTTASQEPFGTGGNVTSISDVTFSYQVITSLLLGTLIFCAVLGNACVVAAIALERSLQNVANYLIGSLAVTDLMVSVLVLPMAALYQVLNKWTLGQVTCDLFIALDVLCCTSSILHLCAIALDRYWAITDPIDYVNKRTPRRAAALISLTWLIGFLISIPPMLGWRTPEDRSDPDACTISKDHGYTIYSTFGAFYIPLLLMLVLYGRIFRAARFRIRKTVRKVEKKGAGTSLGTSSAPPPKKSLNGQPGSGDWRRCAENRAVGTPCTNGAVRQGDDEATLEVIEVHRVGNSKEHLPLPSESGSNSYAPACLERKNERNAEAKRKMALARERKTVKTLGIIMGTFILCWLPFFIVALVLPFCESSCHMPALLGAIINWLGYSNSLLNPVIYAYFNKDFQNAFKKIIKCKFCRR
Outline: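 Rat whole brain minus brain stem and cerebellum, washed membranes in 50 mM Tris pH 8.0 with 120 mM NaCl, 4 mM CaCl2, 4 mM MgCl2, 10 μM pargyline. Nonspecific with 10 μM 5-HT. IC50 by semilog linear regression, Ki via Cheng–Prusoff; 3–7 experiments, triplicates.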

Rattus norvegicus [38] = organism: Rattus norvegicus; assay: Log concentration to inhibit DOPA accumulation was determined in rat brain hemispheres; format: functional; outline: as §3
Rattus norvegicus [39] = organism: Rattus norvegicus; assay: The concentration yielding a half maximal decrease of the DOPA was determined in rat brain striatum.; format: functional
[40] = Area under the curve after intravenous administration at a dose of 5 umol/kg; format: ADME; details: in vivo; outline: as §1
Rattus norvegicus [41] = organism: Rattus norvegicus; assay: The concentration yielding a half maximal decrease of the DOPA was determined in rat brain hemispheres; format: functional
[42] = Maximum concentration in plasma after administration of 5 umol/kg dose intravenously; format: ADME, organism-based; set-up: dose 5 umol/kg, route intravenous; details: iv; outline: as §1

Structure (SMILES) | bioavailability [1] | Ki (D(2) dopamine receptor) | Tmax [4] | pED50 (Rattus norvegicus [6]) | pED50 (Rattus norvegicus [7]) | pED50 (Rattus norvegicus [10]) | Activity (Rattus norvegicus [11]) | ED50 (Rattus norvegicus [12]) | pED50 (Rattus norvegicus [13]) | ED50 (Rattus norvegicus [15]) | ED50 (Rattus norvegicus [17]) | pED50 (Rattus norvegicus [18]) | Cmax [19] | ED50 (Rattus norvegicus [20]) | further results
CCCN(CCC)[C@@H]1CCc2ccc3[nH]c(C#N)cc3c2C1 [U-92,016-A] | 63% | 538 nM | 1.25 h | 5.69 | 7.1 | 6.67 | 194 Counts 30min-1 | 0.079 µmol/kg | 5.47 | 0.28 µmol/kg | 2.01 µmol/kg | 6.56 | 1120 nM | 0.21 µmol/kg | AUC [2]: 1817 pM/kg; half-life [3]: 1.5 h; ED50 (Rattus norvegicus [5]): inactive; ED50 (Rattus norvegicus [8]): 3.36 µmol/kg; Tmax [9]: 4 min; ED50 (Rattus norvegicus [14]): 55%; Cmax [16]: 2570 nM
CCCN(CCC)[C@H]1CCc2ccc3[nH]cc(C=O)c3c2C1 | 72% | 3590 nM | 0.8 h | 5.36 | 8.28 | 6.94 | – | – | – | – | 4.33 µmol/kg | 7.49 | 606 nM | – | ED50 (Rattus norvegicus [21]): 18%; ED50 (Rattus norvegicus [22]): 0.032 µmol/kg; ED50 (Rattus norvegicus [23]): 0.11 µmol/kg; ED50 (Rattus norvegicus [24]): inactive; Cmax [25]: 849 nM; AUC [26]: 607 pM/kg; half-life [27]: 1 h; Counts/30 min (Rattus norvegicus [11]): 413; Tmax [28]: 2 min; ED50 (Rattus norvegicus [29]): 0.052 µmol/kg; ED50 (Rattus norvegicus [30]): inactive
CCCN(CCC)C1CCc2ccc3[nH]cc(C#N)c3c2C1 (stereo not drawn) | – | 439 nM | – | 5.98 | 6.65 | 6.77 | 317 Counts 30min-1 | 0.22 µmol/kg | 5.49 | 0.45 µmol/kg | – | 6.35 | – | 0.17 µmol/kg | Tmax [31]: 2.25 h; ED50 (Rattus norvegicus [32]): 1.05 µmol/kg; half-life [33]: 1.5 h; bioavailability [34]: 54%; Cmax [35]: 1500 nM; Tmax [36]: 2 min; Ki [37]: 1.8 nM; pED50 (Rattus norvegicus [38]): 5.29; ED50 (Rattus norvegicus [39]): 3.2 µmol/kg; AUC [40]: 1115 pM/kg; ED50 (Rattus norvegicus [41]): 5.2 µmol/kg; Cmax [42]: 1730 nM
